Data as given in ChEMBL document CHEMBL3734718, “Development of new highly potent imidazo[1,2-b]pyridazines targeting Toxoplasma gondii calcium-dependent protein kinase 1” (Eur J Med Chem, 2015).

Key:
[1] = Inhibition of porcine brain CK1-delta/epsilon using CKS peptide substrate after 30 mins by scintillation and luminescence counting method in presence of [gamma-33P]ATP; parameters: species or system Sus scrofa
[2] = biological target: Glycogen synthase kinase-3 (Sus scrofa, UniProt B2LUN4+I6LNT8); test: Inhibition of porcine brain GSK-3 alpha/beta using GS-1 substrate after 30 mins by scintillation and luminescence counting method in the presence of [gamma-33P]ATP
[3] = biological target: Cyclin-dependent kinase 5/CDK5 activator 1 (Homo sapiens, UniProt Q00535); test: Inhibition of human recombinant CDK5/P25 expressed in Escherichia coli using histone H1 substrate after 30 mins by scintillation and luminescence counting method in presence of [gamma-33P]ATP
Chain of Cyclin-dependent kinase 5/CDK5 activator 1 (Q00535 whole entry): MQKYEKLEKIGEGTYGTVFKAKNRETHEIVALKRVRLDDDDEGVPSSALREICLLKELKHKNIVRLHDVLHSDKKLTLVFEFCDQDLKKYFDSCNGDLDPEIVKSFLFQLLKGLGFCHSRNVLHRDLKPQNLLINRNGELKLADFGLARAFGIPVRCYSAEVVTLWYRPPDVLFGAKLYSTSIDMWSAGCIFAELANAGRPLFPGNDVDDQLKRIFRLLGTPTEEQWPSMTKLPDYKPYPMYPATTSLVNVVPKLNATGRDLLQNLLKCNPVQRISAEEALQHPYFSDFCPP
Chain of Cyclin-dependent kinase 5/CDK5 activator 1 (Q15078 whole entry, further chain): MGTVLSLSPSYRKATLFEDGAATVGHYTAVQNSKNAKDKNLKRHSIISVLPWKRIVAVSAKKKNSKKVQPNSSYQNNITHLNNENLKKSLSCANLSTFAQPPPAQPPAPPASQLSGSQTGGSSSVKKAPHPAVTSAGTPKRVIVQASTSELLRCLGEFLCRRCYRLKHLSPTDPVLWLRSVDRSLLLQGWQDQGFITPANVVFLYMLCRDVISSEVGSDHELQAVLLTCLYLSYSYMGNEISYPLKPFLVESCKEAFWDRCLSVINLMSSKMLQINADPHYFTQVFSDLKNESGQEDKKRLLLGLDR

[4] = Inhibition of wild type recombinant Toxoplasma gondii CDPK1 using syntide-2 substrate after 30 mins by Kinase-Glo luminescent assay
[5] = Selectivity ratio of IC50 for full length human GST-tagged RIPK3 expressed in Spodoptera frugiperda Sf9 cells to IC50 for wild type recombinant Toxoplasma gondii CDPK1
[6] = Selectivity ratio of IC50 for human recombinant CDK5/P25 expressed in Escherichia coli to IC50 for wild type recombinant Toxoplasma gondii CDPK1; format: cell-free
[7] = Selectivity ratio of IC50 for porcine brain CK1-delta/epsilon to IC50 for wild type recombinant Toxoplasma gondii CDPK1
[8] = biological target: Receptor-interacting serine/threonine-protein kinase 3 (Homo sapiens, UniProt Q9Y572); test: Inhibition of full length human GST-tagged RIPK3 expressed in Spodoptera frugiperda Sf9 cells after 30 mins by scintillation and luminescence counting method in the presence of [gamma-33P]ATP
Chain of Receptor-interacting serine/threonine-protein kinase 3 (Q9Y572 whole entry): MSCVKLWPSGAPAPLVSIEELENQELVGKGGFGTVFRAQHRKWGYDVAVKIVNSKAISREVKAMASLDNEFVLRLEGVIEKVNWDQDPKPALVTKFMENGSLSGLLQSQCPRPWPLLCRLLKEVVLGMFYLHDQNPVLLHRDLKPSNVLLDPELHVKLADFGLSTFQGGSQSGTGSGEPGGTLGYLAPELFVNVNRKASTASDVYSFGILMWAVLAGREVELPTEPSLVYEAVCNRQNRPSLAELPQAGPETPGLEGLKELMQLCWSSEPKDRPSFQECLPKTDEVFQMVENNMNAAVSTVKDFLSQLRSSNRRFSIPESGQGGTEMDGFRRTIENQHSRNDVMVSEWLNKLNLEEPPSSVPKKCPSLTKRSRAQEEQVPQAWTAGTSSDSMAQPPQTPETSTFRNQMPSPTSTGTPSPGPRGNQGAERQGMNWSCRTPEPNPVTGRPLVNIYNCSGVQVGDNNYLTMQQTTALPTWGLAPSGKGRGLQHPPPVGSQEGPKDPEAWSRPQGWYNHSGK

Toxoplasma gondii = test: Antiparasitic activity against Toxoplasma gondii RH tachyzoite expressing beta-galactosidase assessed as inhibition of tachyzoite invasion into human foreskin fibroblast host cells after 96 hrs by colorimetric microtitre assay; format: functional, organism-based
Method in brief: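 Invasion of HFF host cells by a recombinant T. gondii strain carrying bacterial β-galactosidase was judged indirectly from parasite growth inhibition in a colorimetric microtiter format.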

[9] = Selectivity ratio of IC50 for porcine brain GSK-3 alpha/beta to IC50 for wild type recombinant Toxoplasma gondii CDPK1
[10] = Cytotoxicity against HFF assessed as cell proliferation after 96 hrs by alamar blue reduction assay; format: cell-based; settings: human, HFF cells
Method in brief: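 Non-specific toxicity to HFF host cells was measured by Alamar Blue reduction as a quantitative read-out of cell proliferation, with the CC50 derived.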

[11] = biological target: T1, Serine/threonine-protein kinase haspin (Homo sapiens, UniProt Q8TF76); test: Inhibition of human recombinant haspin kinase domain expressed in Escherichia coli BL21-KRX using histone H3 (1 to 21) peptide substrate after 30 mins by scintillation and luminescence counting method in the presence of [gamma-33P]ATP
T1 sequence (Q8TF76 whole entry): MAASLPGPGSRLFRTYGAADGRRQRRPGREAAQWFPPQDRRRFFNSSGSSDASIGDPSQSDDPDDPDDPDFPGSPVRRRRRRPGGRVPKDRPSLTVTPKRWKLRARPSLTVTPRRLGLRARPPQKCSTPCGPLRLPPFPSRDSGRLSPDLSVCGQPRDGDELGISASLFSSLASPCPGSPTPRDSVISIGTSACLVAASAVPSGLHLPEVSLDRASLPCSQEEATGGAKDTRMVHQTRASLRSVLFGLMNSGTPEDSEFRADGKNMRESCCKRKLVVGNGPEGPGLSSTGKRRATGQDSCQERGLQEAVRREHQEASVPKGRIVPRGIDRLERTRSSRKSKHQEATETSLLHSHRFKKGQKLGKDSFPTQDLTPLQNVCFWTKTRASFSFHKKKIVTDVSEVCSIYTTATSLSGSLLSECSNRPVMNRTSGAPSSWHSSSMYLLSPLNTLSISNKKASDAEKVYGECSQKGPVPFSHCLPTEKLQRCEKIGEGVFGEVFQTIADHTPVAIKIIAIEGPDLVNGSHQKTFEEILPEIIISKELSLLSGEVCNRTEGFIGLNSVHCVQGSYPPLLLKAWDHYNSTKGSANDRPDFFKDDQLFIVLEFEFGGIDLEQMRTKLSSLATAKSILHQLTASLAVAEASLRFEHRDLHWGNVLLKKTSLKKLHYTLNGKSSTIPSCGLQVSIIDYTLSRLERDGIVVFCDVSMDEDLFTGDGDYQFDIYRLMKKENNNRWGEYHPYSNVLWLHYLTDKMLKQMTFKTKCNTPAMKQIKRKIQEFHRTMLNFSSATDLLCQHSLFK

[12] = Selectivity ratio of IC50 for human recombinant haspin kinase domain expressed in Escherichia coli BL21-KRX to IC50 for wild type recombinant Toxoplasma gondii CDPK1; format: cell-free
[13] = Lipophilicity, log P of the compound; format: physicochemical; settings: octanol/water

Row | IC50 [1] [µM] | IC50 [2] [µM] | IC50 [3] [µM] | IC50 [8] [µM] | IC50 [11] [µM] | logP [13] | SMILES | IC50 [4] [µM] | Ratio IC50 [5] | Ratio IC50 [6] | Ratio IC50 [7] | EC50 (Toxoplasma gondii) [µM] | Ratio IC50 [9] | CC50 at 96 h [10] [µM] | Ratio IC50 [12]
1 | 0.95 | > 10 | > 10 | > 10 | > 10 | – | CN1CCN(c2ccc3nc(-c4ccc5ncsc5c4)c(-c4ccncc4)n3n2)CC1 | 0.4 | – | – | – | 1.66 | – | 17.5 | –
2 | > 10 | > 10 | > 10 | > 10 | > 10 | – | CN1CCN(c2ccc3nc(-c4cccc5c4OCO5)c(-c4ccncc4)n3c2)CC1 | 0.85 | – | – | – | > 5 | – | > 50 | –
3 | ≥ 10 | 2.2 | > 10 | > 10 | > 10 | – | CN1CCN(c2ccc3nc(-c4cccc5c4OCO5)c(-c4ccccc4)n3n2)CC1 | 5.4 | – | – | – | 1.9 | – | 21.9 | –
4 | 2.4 | 3.5 | > 10 | 5.5 | > 10 | 5 | c1cc2c(c(-c3nc4cccnn4c3-c3ccncc3)c1)OCO2 | 0.22 | – | – | – | 1.28 | – | 8.2 | –
5 | > 10 | > 10 | > 10 | 1.7 | > 10 | 5 | CCOc1ccc2c(-c3nc4ccc(N5CCN(C)CC5)nn4c3-c3ccncc3)cccc2c1 | 0.91 | – | – | – | 1.71 | – | 7.6 | –
6 | 0.4 | 8.8 | > 10 | ≥ 10 | > 10 | – | COc1cccc(-c2nc3ccc(N4CCN(C)CC4)nn3c2-c2ccncc2)c1 | 0.009 | – | – | – | 0.05 | – | 38 | –
7 | > 10 | > 10 | > 10 | 1.2 | > 10 | – | COc1ccc2c(-c3nc4ccc(N5CCN(C)CC5)nn4c3-c3ccncc3)cccc2c1 | 0.5 | – | – | – | 2.21 | – | 20.9 | –
8 | ≥ 10 | > 10 | > 10 | > 10 | > 10 | < 3 | CN1CCN(c2ccc3nc(-c4ccc5c(c4)OCCO5)c(-c4ccncc4)n3n2)CC1 | 0.11 | – | – | – | 0.49 | – | 7.6 | –
9 | 0.15 | > 10 | > 10 | 7.6 | > 10 | – | CN1CCN(c2ccc3nc(-c4ccc5c(c4)OCO5)c(-c4ccncc4)n3n2)CC1 | 0.15 | – | – | – | 0.63 | – | 17.5 | –
10 | ≥ 10 | 7.6 | > 10 | 0.3 | > 10 | 5 | CN1CCN(c2ccc3nc(-c4cccc(-c5ccsc5)c4)c(-c4ccncc4)n3n2)CC1 | 0.5 | – | – | – | 0.61 | – | 6.3 | –
11 | > 10 | > 10 | > 10 | > 10 | > 10 | – | CN1CCN(c2ccc3nc(-c4ccc(C(=O)N5CCOCC5)cc4)c(-c4ccncc4)n3n2)CC1 | > 5 | – | – | – | > 5 | – | 14.1 | –
12 | 3.1 | 10 | > 10 | 0.27 | > 10 | 5 | CN1CCN(c2ccc3nc(-c4cccc(-c5cccs5)c4)c(-c4ccncc4)n3n2)CC1 | 0.37 | – | – | – | 1.42 | – | 6.7 | –
13 | > 10 | > 10 | > 10 | > 10 | 3.9 | < 3 | CN1CCN(c2ccc3nc(-c4cccc(C(=O)N5CCOCC5)c4)c(-c4ccncc4)n3n2)CC1 | 3.05 | – | – | – | > 5 | – | 6.4 | –

Continued, compound first:

Row | SMILES | IC50 [1] [µM] | IC50 [2] [µM] | IC50 [3] [µM] | IC50 [8] [µM] | IC50 [11] [µM] | logP [13] | IC50 [4] [µM] | Ratio IC50 [5] | Ratio IC50 [6] | Ratio IC50 [7] | EC50 (Toxoplasma gondii) [µM] | Ratio IC50 [9] | CC50 at 96 h [10] [µM] | Ratio IC50 [12]
14 | CN1CCN(c2ccc3nc(-c4cccc5ccccc45)c(-c4ccncc4)n3n2)CC1 | 0.51 | > 10 | > 10 | 0.88 | > 10 | – | 0.008 | > 100 | > 1000 | 25 | 0.07 | > 1000 | 21.3 | > 1000
15 | CN1CCN(c2ccc3nc(-c4cccc5c4OCCO5)c(-c4ccncc4)n3n2)CC1 | 2 | > 10 | > 10 | > 10 | > 10 | – | 1.23 | – | – | – | 0.94 | – | > 50 | –
16 | CC1CN(c2ccc3nc(-c4cccc5c4OCO5)c(-c4ccncc4)n3n2)CC(C)N1C (configuration not stated) | – | – | – | – | – | – | 0.63 | – | – | – | 0.63 | – | > 50 | –
17 | CN1CCN(c2ccc3nc(-c4cccc5c4OCO5)c(-c4ccncc4)n3n2)CC1 | 0.37 | 5.4 | > 10 | 2.5 | > 10 | – | 0.014 | > 100 | > 380 | 25 | 0.1 | > 380 | 42.5 | > 380
18 | CN1CCN(c2ccc3nc(-c4ccc(-c5ccccc5)s4)c(-c4ccncc4)n3n2)CC1 | > 10 | > 10 | > 10 | > 10 | > 10 | 5 | 3.58 | – | – | – | 3.07 | – | 6.8 | –
19 | CN1CCN(c2ccc3nc(-c4cccc5c4OCO5)c(-c4cccnc4)n3n2)CC1 | > 10 | > 10 | > 10 | > 10 | > 10 | – | 6.5 | – | – | – | > 5 | – | 35.9 | –
20 | CN1CCN(c2ccc3nc(-c4ccc(-c5ccccc5)cc4)c(-c4ccncc4)n3n2)CC1 | > 10 | > 10 | > 10 | > 10 | > 10 | – | 3.43 | – | – | – | > 5 | – | 13.7 | –
21 | CCc1nc(N)nc(N)c1-c1ccc(Cl)cc1 [PYRIMETHAMINE] | – | – | – | – | – | – | – | – | – | – | 0.34 | – | > 50 | –
22 | CN1CCN(c2ccc3nc(-c4cccc(-c5ccccc5)c4)c(-c4ccncc4)n3n2)CC1 | > 10 | > 10 | > 10 | 0.45 | > 10 | – | 0.44 | – | – | – | 1 | – | 10.9 | –
